In article PMC9170026 (Proceedings of the National Academy of Sciences of the …, 2022):
Read-outs that look alike come from different tables or passages of the source. One block for each molecule: values may come before it.

Key:
[1] = molecular target: MAP3K12; conditions: cited from earlier work
[2] = test system: TNF-α–induced IKKβ-mediated NF-κB activation; assay: Dual luciferase assay-based screen of quinoxaline analogs; assay type: cell-based; conditions: relative to parent analog / 13-197
How it was run: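 Dual-luciferase NF-κB reporter screen of quinoxaline analogs against TNF-α–stimulated, IKKβ-mediated NF-κB activation. Two reference compounds, the parent quinoxaline and an allosteric IKKβ inhibitor, served as controls marking the ends of the activity range. n = 4, reported as average ± SEM. P values from a two-tailed Student's t test.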

[3] = molecular target: T1, IKKβ (Homo sapiens, UniProt O14920); assay: KinomeSCAN binding to IKKβ
T1 sequence (O14920 1-756): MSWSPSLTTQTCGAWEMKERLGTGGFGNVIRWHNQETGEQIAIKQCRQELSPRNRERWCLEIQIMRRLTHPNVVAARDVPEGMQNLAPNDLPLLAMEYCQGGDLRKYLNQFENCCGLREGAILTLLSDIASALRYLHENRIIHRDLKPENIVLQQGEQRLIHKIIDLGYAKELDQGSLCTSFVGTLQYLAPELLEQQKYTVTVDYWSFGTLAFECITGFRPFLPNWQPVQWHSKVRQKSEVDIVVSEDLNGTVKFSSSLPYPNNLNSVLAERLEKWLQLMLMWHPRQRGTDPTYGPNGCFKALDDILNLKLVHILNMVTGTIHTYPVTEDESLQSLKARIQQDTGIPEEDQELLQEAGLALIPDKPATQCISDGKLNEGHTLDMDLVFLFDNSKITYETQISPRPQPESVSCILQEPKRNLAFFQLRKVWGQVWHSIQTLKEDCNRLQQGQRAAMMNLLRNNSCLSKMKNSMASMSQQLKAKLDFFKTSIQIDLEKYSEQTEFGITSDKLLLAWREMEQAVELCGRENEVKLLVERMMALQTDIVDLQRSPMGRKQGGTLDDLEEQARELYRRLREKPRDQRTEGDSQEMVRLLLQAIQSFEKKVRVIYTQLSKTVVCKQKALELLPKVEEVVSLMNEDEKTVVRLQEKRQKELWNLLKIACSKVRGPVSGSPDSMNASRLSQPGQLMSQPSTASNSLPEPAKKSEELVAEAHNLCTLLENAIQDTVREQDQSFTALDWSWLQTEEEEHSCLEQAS

[4] = test system: MAP3K1-WT–induced p-IKKβ; assay: Western blot of MAP3K1-WT transfected HeLa cells; assay type: cell-based
[5] = Oral and intravenous dose pharmacokinetic studies in mice; conditions: mouse, in vivo
[6] = molecular target: T1, IKKβ; assay: 10-point dose-response IKKβ kinase activity assay; assay type: biochemical
[7] = test system: T3M4 orthotopic pancreatic tumors; assay: T3M4 orthotopic xenograft model; assay type: in vivo, athymic nude mice; conditions: 40 mg/kg, by mouth
[8] = test system: p-IKKβ; assay: p-IKKβ levels in MiaPaCa2 cells; assay type: cell-based; conditions: Homo sapiens, MIA PaCa-2, read-out: IC50 for reduction of p-IKKβ levels
[9] = test system: NF-κB pathway proteins; assay: Western blot of NF-κB pathway proteins in MiaPaCa2 cells, 6 h; assay type: cell-based, human; conditions: MiaPaCa2, 6h, dose-response
[10] = test system: TNF-α–induced MAP3K1-IKKβ–mediated NF-κB activity; assay: HeLa luciferase reporter under NF-κB response element; assay type: cell-based
[11] = Metabolic stability in human liver S9 fraction; assay type: in vitro ADME
[12] = test system: TNF-α–induced MAP3K1-IKKβ–mediated NF-κB activation; assay type: cell-based; conditions: MAP3K1-WT transfected HeLa, TNF-α 20 ng/mL, 6 h
[13] = test system: 328 kinase-associated peptides that correspond to 254 kinases; assay: KiNativ kinome profiling dose-response in PANC1 lysate; assay type: binding; conditions: PANC1 cell lysates, 1.25-10 μM
How it was run: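 KiNativ kinome profiling done as a dose-response in PANC1 cells. Test compound was used at 1.25, 2.5, 5, 7.5 and 10 μM. Each kinase inhibited was recorded at each concentration.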

Structure (SMILES): CC(C)n1nc(-c2cnc(N)c(OC(F)(F)F)c2)cc1C1[C@H]2CN(C3COC3)C[C@@H]12 (some centres unmarked) [DLK-In-1]
- Ki [1]: 3 nM

Structure (SMILES): Cn1cc(-c2cnc3ccc(NC(=O)Nc4ccc(F)c(Br)c4)cc3n2)cn1 [39-100]
- in vitro IKKβ binding [3]: did not bind
- in vitro IKKβ binding ([3]; listed as IKAM-1): inactive
- MAP3K1-WT–induced p-IKKβ [4]: inhibited
- improvement in oral bioavailability over 13-197 [5]: ~12 fold
- in vitro IKKβ enzymatic inhibition [6]: inactive
- Ki67 and CD31+ tumor cells vs vehicle [7]: reduced Ki67 and CD31^+ tumor cells
- p-IKKβ expression in tumors (IHC) vs vehicle [7]: reduced expression of p-IKKβ
- IC50 [8]: 2300 ± 200 nM
- Bcl-xL levels [9]: no change in Bcl-xL
- IκBα phosphorylation [9]: inhibited IκBα phosphorylation in a dose-dependent manner
- inhibition of TNF-α–induced NF-κB reporter activity [10]: selectively inhibited
- improvement of t1/2 (stability) over 13-197 [11]: ~8 fold
- major metabolites ([11]; 2h post-incubation): demethylated, glucuronidated, and sulfated products
- inhibition of TNF-α–induced MAP3K1-IKKβ–mediated NF-κB activation [12]: inhibited
- kinome selectivity [13]: selectively inhibits MAP3K1

Structure (SMILES): Cn1cc(-c2cnc3ccc(NC(=O)Nc4cccc(Br)c4)cc3n2)cn1 [compound 12]
- Bcl-xL levels [9]: no change in Bcl-xL
- IκBα phosphorylation [9]: inhibited IκBα phosphorylation in a dose-dependent manner
- Mcl-1 levels [9]: robust reduction in Mcl-1 levels
- improvement of t1/2 (stability) over 13-197 [11]: four-fold better
- inhibition of TNF-α–induced IKKβ-mediated NF-κB activity (SAR screen) [2]: further improved the activity

More lines, now with the values ahead:

- inhibition of TNF-α–induced IKKβ-mediated NF-κB activity (SAR screen) [2]: improved activity
Structure (SMILES): Cn1cc(-c2cnc3ccc(NC(=O)Nc4ccc(Br)cc4)cc3n2)cn1 [analog 5]

- inhibition of TNF-α–induced IKKβ-mediated NF-κB activity (SAR screen) [2]: reduced the activity
Structure (SMILES): Cn1cc(-c2cnc3ccc(NC(=O)Nc4ccccc4Br)cc3n2)cn1 [analog 13]
